# Laboratory results from paper PMC9064899 (The FEBS journal, 2021).
# Residue numbers refer to the chain shown, from its start.
# Key:
# [1] = tested on: UBIAD1-deficient FIXgla-PC/HEK293 reporter cells; experiment: VKD carboxylation of FIXgla-PC supported by K vitamins in UBIAD1-knockout cells; assay type: cell-based, human; settings: UBIAD1-deficient (knockout) FIXgla-PC/HEK293 cells
# In short: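 Ubiad1-knockout FIXgla-PC/HEK293 reporter cells were cultured for 24 h with increasing concentrations of vitamin K1, MK-4, vitamin K3, or menaquinones with 1–4 or 7 isoprene units. K vitamin stocks were made in polyethoxylated castor oil. Carboxylated FIXgla-PC was determined by ELISA, and half-maximal stimulation concentration (EC50) came from curve fitting. Mean ± SD.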
# UBIAD1 L67Q = molecular target: T1, UBIAD1 L67Q (Homo sapiens, UniProt Q9Y5Z9, L67Q); experiment: Cell-based UBIAD1 functional assay
# T1 sequence (Q9Y5Z9 1-338 L67Q): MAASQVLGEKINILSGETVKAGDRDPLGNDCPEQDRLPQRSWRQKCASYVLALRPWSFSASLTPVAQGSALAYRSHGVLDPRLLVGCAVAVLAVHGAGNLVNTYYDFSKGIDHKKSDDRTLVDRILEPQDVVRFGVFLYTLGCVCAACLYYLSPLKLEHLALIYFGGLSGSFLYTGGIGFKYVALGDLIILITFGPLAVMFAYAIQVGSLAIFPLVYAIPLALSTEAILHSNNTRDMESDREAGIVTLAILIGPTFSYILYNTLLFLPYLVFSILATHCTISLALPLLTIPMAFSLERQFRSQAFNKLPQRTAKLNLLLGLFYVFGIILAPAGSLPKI
# In short: (§1)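 Wild-type or mutant human UBIAD1 in pCI-neo was transiently transfected into Ubiad1-knockout FIXgla-PC/HEK293 cells (DMEM/F12, 10% FBS). […] After 24 h, carboxylated FIXgla-PC in the medium was measured by ELISA. Activity was normalized to wild type (100%), and EC50 came from a curve fit. Mean ± SD, n=3 independent experiments.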
# UBIAD1 N102S = molecular target: T2, UBIAD1 N102S (Homo sapiens, UniProt Q9Y5Z9, N102S); experiment: Cell-based UBIAD1 functional assay
# T2 sequence (Q9Y5Z9 1-338 N102S): T1 sequence (Q9Y5Z9 1-338 L67Q) with Q67L, N102S
# In short: as §1
# UBIAD1 C147S = molecular target: T3, UBIAD1 C147S (Homo sapiens, UniProt Q9Y5Z9); experiment: Cell-based UBIAD1 functional assay; settings: 1 μM vitamin K3
# T3 sequence (Q9Y5Z9 2-338): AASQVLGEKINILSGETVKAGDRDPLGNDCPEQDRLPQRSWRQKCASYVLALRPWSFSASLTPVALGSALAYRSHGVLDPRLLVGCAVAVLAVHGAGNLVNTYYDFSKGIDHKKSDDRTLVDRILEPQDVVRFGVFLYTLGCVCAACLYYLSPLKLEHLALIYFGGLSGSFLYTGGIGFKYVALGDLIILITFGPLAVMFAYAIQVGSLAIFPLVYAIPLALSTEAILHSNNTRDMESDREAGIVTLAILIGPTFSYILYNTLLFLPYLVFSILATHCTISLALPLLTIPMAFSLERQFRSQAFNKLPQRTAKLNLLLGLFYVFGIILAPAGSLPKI
# In short: as §1
# UBIAD1 G177R = molecular target: T4, UBIAD1 G177R (Homo sapiens, UniProt Q9Y5Z9, G177R); experiment: Cell-based UBIAD1 functional assay
# T4 sequence (Q9Y5Z9 1-338 G177R): T1 sequence (Q9Y5Z9 1-338 L67Q) with Q67L, G177R
# In short: as §1
# UBIAD1 K181A = molecular target: T5, UBIAD1 K181A (Homo sapiens, UniProt Q9Y5Z9, K181A); experiment: Cell-based UBIAD1 functional assay
# T5 sequence (Q9Y5Z9 1-338 K181A): T1 sequence (Q9Y5Z9 1-338 L67Q) with Q67L, K181A
# In short: as §1
# UBIAD1 D240N = molecular target: T6, UBIAD1 D240N (Homo sapiens, UniProt Q9Y5Z9, D240N); experiment: Cell-based UBIAD1 functional assay
# T6 sequence (Q9Y5Z9 1-338 D240N): T1 sequence (Q9Y5Z9 1-338 L67Q) with Q67L, D240N
# In short: as §1
compound,measurement,setting,value
"CC1=CC(=O)c2ccccc2C1=O [vitamin K3, menadione]",support of VKD carboxylation of reporter protein,[1],fails to carboxylate the reporter protein
same,EC50,UBIAD1 L67Q,3.8 ± 0.8 nM
same,Vitamin K-dependent carboxylation Activity ± SD,"UBIAD1 L67Q; L67Q, 1 μM vitamin K3",40.7 ± 2%
same,EC50,UBIAD1 N102S,3.9 ± 0.3 nM
same,Vitamin K-dependent carboxylation Activity ± SD,"UBIAD1 N102S; N102S, 1 μM vitamin K3",98.2 ± 3%
same,Vitamin K-dependent carboxylation Activity ± SD,UBIAD1 C147S,100.5 ± 3.7%
same,EC50,UBIAD1 G177R,3 ± 0.3 nM
same,Vitamin K-dependent carboxylation Activity ± SD,"UBIAD1 G177R; G177R, 1 μM vitamin K3",119.8 ± 1.2%
same,EC50,UBIAD1 K181A,11.9 ± 0.4 nM
same,Vitamin K-dependent carboxylation Activity ± SD,"UBIAD1 K181A; K181A, 1 μM vitamin K3",101.7 ± 3%
same,EC50,UBIAD1 D240N,11.2 ± 1.5 nM
same,Vitamin K-dependent carboxylation Activity ± SD,"UBIAD1 D240N; D240N, 1 μM vitamin K3",107.8 ± 2.5%
